Laboratory results published in ChEMBL document CHEMBL4011632, “Design, Synthesis, and Evaluation of Thiazolidine-2,4-dione Derivatives as a Novel Class of Glutaminase Inhibitors” (J Med Chem, 2017).

Experiments:
[1] = target: T1, Glutaminase liver isoform, mitochondrial (Homo sapiens, UniProt Q9UI32); experiment: Inhibition of recombinant human His-tagged GAB (P56 to V602 residues) expressed in Escherichia coli C41(DE3)pLysS using glutamine as substrate preincubated for 10 mins followed by substrate addition measured after 60 mins by glutamate dehydrogenase coupled enzyme assay
T1 sequence (Q9UI32 whole entry): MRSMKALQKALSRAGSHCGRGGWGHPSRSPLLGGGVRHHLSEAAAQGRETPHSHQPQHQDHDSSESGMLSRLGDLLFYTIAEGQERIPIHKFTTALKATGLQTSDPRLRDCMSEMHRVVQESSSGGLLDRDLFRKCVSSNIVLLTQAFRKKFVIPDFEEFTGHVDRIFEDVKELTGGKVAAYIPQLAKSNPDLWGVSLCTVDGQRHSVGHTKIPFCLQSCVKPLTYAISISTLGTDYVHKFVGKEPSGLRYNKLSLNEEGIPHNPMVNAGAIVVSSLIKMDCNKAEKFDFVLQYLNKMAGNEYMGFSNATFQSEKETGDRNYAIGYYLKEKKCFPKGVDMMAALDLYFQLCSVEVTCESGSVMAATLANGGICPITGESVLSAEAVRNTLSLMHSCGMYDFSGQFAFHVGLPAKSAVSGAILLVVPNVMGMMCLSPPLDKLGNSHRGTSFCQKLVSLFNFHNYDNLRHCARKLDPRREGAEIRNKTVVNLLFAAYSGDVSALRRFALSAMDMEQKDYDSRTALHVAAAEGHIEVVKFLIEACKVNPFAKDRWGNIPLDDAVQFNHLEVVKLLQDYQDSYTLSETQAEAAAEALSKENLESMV

[2] = target: T2, Glutaminase kidney isoform, mitochondrial (Homo sapiens, UniProt O94925); experiment: Inhibition of recombinant human His-tagged KGA (L123 to L669 residues) expressed in Escherichia coli BL21(DE3)pLysS using glutamine substrate preincubated for 10 mins followed by substrate addition measured after 60 mins by glutamate dehydrogenase coupled enzyme assay
T2 sequence (O94925 whole entry): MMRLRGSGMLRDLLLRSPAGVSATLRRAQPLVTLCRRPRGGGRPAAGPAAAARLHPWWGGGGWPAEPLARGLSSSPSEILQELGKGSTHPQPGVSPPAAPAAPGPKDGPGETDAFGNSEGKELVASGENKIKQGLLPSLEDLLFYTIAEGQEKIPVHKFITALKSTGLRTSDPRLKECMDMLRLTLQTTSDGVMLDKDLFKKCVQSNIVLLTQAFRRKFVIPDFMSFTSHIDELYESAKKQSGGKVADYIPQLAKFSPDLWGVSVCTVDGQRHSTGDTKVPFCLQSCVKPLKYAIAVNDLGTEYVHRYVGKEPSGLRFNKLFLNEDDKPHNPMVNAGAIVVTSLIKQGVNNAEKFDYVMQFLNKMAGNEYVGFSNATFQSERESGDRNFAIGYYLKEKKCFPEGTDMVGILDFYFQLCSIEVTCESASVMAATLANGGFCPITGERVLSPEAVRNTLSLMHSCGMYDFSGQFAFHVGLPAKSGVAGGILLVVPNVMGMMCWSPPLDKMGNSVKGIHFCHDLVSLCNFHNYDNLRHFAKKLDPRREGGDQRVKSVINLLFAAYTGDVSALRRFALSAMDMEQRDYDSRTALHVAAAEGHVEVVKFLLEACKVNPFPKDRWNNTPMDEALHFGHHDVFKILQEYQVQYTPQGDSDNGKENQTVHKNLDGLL

[3] = target: T2, Glutaminase kidney isoform, mitochondrial; experiment: Inhibition of recombinant human MCF7 cells derived His-tagged GAC (L123 to S598 residues) expressed in Escherichia coli C41(DE3)pLysS using glutamine as substrate preincubated for 10 mins followed by substrate addition measured after 60 mins by glutamate dehydrogenase coupled enzyme assay
Method in brief: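 Human GAC cloned from MCF7 cDNA into pET28a(+) as a His-tagged construct. Expressed in E. coli C41(DE3)pLysS in Terrific Broth with kanamycin, induced with 1 mM IPTG for 6 h at 25 °C. Purified on Ni2+ resin with 500 mM imidazole elution and exchanged into 50 mM NaH2PO4, 50 mM Tris-HCl pH 8.0, 2 mM DTT, 50% glycerol. Activity measured by two-step glutaminase assay.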

[4] = species on record: Homo sapiens; experiment: Selectivity index, ratio of IC50 for recombinant human His-tagged GAB (P56-V602 residues) expressed in Escherichia coli C41(DE3)pLysS to IC50 for recombinant human His-tagged KGA (L123 to L669 residues) expressed in Escherichia coli BL21(DE3)pLysS
[5] = system: ASPC1; experiment: Anticlonogenic activity against human Aspc-1 cells at 2 uM after 21 days by crystal violet staining based assay relative to control; assay type: functional; settings: ASPC1, 504 h
Method in brief: (§1)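 Anchorage-dependent colony formation: AsPC-1 cells seeded at 1000 cells/well in six-well plates and treated with compound. Colony formation is expressed as percent of vehicle treatment. Mean ± SD from at least three independent experiments, each in duplicate.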

[6] = system: ASPC1; experiment: Anticlonogenic activity against human Aspc-1 cells at 10 uM after 21 days by crystal violet staining based assay relative to control; assay type: functional; settings: ASPC1, 504 h; method in brief: as §1
[7] = system: ASPC1; experiment: Growth inhibition of human Aspc-1 cells after 72 hrs by MTS assay; assay type: functional, cell-based; settings: ASPC1, 72 h
Method in brief: (§2)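 Growth inhibition by MTS viability read-out. Cells seeded in 96-well plates at 4000/well (AsPC-1) or 8500/well (MDA-MB-231). Mean ± SD from at least three independent experiments, each in duplicate.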

[8] = system: MDA-MB-231; experiment: Growth inhibition of human MDA-MB-231 cells after 72 hrs by MTS assay; assay type: functional, cell-based; settings: MDA-MB-231, 72 h; method in brief: as §2

| SMILES | IC50 [1] [nM] | IC50 [2] [nM] | IC50 [3] [nM] | Ratio IC50 [4] | IC50 [7] [µM] | IC50 [8] [µM] | inhibition at 2 µM [5] [%] | inhibition at 10 µM [6] [%] |
| --- | --- | --- | --- | --- | --- | --- | --- | --- |
| Cc1cc(/C=C2\SC(=O)NC2=O)c(C)n1-c1ccc(-c2ccc(/C=C3\SC(=O)NC3=O)cc2)c(O)c1 | 5720 | 247 | 760 | 23 |  |  |  |  |
| O=C1NC(=O)/C(=C/c2cc(-c3ccccc3)n(-c3ccc(Br)cc3)c2-c2ccccc2)S1 | 11800 | 4900 | 8760 | 2.4 |  |  |  |  |
| CCc1cc(-c2ccc(-n3c(-c4cccs4)cc(/C=C4\SC(=O)NC4=O)c3-c3cccs3)cc2)ccc1/C=C1\SC(=O)NC1=O | 1720 | 54 | 391 | 32 | 24.8 | 26.3 | 44 | 89 |
| Cc1cc(/C=C2\SC(=O)NC2=O)c(C)n1-c1ccc(Br)cc1 | > 100000 | 3100 | 5370 | > 32 |  |  |  |  |
| COc1cc(-n2c(C)cc(/C=C3\SC(=O)NC3=O)c2C)ccc1-c1ccc(/C=C2\SC(=O)NC2=O)cc1 | 2140 | 243 | 355 | 8.8 |  |  |  |  |
| O=C1NC(=O)/C(=C/c2cc(-c3cccs3)n(-c3ccc(Br)cc3)c2-c2cccs2)S1 | 3780 | 754 | 1270 | 5 |  |  |  |  |

These reach a lower IC50 [1]. Values come first.

| IC50 [1] [nM] | IC50 [2] [nM] | IC50 [3] [nM] | Ratio IC50 [4] | IC50 [7] [µM] | IC50 [8] [µM] | SMILES | inhibition at 2 µM [5] [%] | inhibition at 10 µM [6] [%] |
| --- | --- | --- | --- | --- | --- | --- | --- | --- |
| 1240 | 56 | 217 | 22 | 8.8 | 8.2 | CCc1cc(-c2ccc(-n3c(-c4ccccc4)cc(/C=C4\SC(=O)NC4=O)c3-c3ccccc3)cc2)ccc1/C=C1\SC(=O)NC1=O | 51 | 91 |
| 1190 | 66 | 177 | 18 |  |  | CCc1cc(-c2ccc(-n3c(C)cc(/C=C4\SC(=O)NC4=O)c3C)cc2OC)ccc1/C=C1\SC(=O)NC1=O |  |  |
| 1190 | 59 | 92 | 20 |  |  | CCc1cc(-c2ccc(-n3c(C)cc(/C=C4\SC(=O)NC4=O)c3C)cc2C#N)ccc1/C=C1\SC(=O)NC1=O |  |  |
| 1030 | 39 | 87 | 26 | 12.5 | 15.3 | CCc1cc(-c2ccc(-n3c(C)cc(/C=C4\SC(=O)NC4=O)c3C)cc2)ccc1/C=C1\SC(=O)NC1=O | 28 | 59 |
| 787 | 48 | 148 | 16 | 12 | 8.9 | COc1cc(-n2c(-c3ccccc3)cc(/C=C3\SC(=O)NC3=O)c2-c2ccccc2)ccc1-c1ccc(/C=C2\SC(=O)NC2=O)cc1 | 90 | 95 |
| 269 | 35 | 53 | 7.7 | 11.9 | 10.6 | COc1cc(-n2c(-c3cccs3)cc(/C=C3\SC(=O)NC3=O)c2-c2cccs2)ccc1-c1ccc(/C=C2\SC(=O)NC2=O)cc1 | 89 | 95 |
